{
  "source": "ChEMBL document CHEMBL1149297",
  "about": "(J Med Chem, 2004)",
  "key": {"[1]": {"target": "T1, Neuronal acetylcholine receptor; alpha3/beta4 (Homo sapiens, UniProt P30926+P32297)", "T1 sequence (P30926 whole entry)": "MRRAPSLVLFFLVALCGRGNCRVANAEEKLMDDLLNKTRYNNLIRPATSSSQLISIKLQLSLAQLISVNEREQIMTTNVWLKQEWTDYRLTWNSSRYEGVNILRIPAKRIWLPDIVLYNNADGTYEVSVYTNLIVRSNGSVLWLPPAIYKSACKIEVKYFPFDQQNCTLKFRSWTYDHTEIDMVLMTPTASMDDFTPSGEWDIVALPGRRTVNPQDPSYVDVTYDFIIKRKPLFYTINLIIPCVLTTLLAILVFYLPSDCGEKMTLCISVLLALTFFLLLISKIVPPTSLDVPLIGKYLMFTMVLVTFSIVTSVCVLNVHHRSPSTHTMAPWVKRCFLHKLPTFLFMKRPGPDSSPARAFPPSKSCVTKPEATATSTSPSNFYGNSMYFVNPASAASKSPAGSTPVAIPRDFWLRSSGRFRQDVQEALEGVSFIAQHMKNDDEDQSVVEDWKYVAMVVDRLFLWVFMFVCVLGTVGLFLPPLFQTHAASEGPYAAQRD", "T1 sequence (P32297 whole entry)": "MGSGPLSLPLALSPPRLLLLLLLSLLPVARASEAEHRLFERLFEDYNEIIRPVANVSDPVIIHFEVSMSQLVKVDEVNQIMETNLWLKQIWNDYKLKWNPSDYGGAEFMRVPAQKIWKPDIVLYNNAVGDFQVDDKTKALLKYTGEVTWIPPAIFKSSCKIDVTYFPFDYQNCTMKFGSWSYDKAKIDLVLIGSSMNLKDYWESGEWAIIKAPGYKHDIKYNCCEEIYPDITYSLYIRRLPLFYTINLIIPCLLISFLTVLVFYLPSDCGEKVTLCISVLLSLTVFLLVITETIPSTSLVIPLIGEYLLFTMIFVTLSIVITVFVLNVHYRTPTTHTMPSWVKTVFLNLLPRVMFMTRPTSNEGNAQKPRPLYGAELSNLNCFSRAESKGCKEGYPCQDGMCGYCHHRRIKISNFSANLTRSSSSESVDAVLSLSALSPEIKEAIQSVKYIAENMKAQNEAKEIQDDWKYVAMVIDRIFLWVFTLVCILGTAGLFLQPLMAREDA", "assay": "Agonist activity at alpha-3-beta-4 nAChR in KXalpha-3-beta-4R2 cells by rubidium efflux assay", "type": "functional, cell-based", "in_short": "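KXα3β4R2 cells stably expressing α3β4 nAChRs, grown in MEM/10% FBS with geneticin selection, plated on poly(D-lysine) and grown 48 h at 37 °C to >90% confluence. Loaded with 86Rb+ (2 μCi/well) 4 h at 37 °C, washed in Hepes-buffered saline pH 7.4, then exposed to compound for 2 min. Released 86Rb+ counted by liquid scintillation.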"}, "[2]": {"target": "T1, Neuronal acetylcholine receptor; alpha3/beta4", "assay": "Agonist activity at alpha-3-beta-4 nAChR in KXalpha-3-beta-4R2 cells by rubidium efflux assay relative to nicotine", "type": "functional, cell-based", "parameters": "concentration or dose not given beside the values", "in_short": "(§1)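 KXα3β4R2 cells (stably expressing α3β4 nAChR) grown in selection MEM with 10% FBS and geneticin, plated on poly(D-lysine) and grown 48 h at 37 °C to >90% confluence. Cells were loaded with 86Rb+ (2 μCi/well) for 4 h at 37 °C and washed three times in buffer A (Hepes/NaCl/KCl/MgSO4/CaCl2/glucose, pH 7.4). Compound in buffer A was applied for 2 min, and efflux was counted by liquid scintillation.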"}, "[3]": {"target": "T1, Neuronal acetylcholine receptor; alpha3/beta4", "assay": "Displacement of [3H]epibatidine from alpha-3-beta-4 nAChR immobilized on liquid chromatographic stationary phases", "type": "protein-complex assay"}, "[4]": {"target": "Neuronal acetylcholine receptor; alpha4/beta2 (Homo sapiens) (UniProt P17787+P43681)", "assay": "Displacement of [3H]epibatidine from alpha-4-beta-2 nAChR immobilized on liquid chromatographic stationary phases", "type": "protein-complex assay"}, "[5]": {"target": "T1, Neuronal acetylcholine receptor; alpha3/beta4", "assay": "Agonist activity at alpha3beta4 nAChR in KXalpha-3-beta-4R2 cells by rubidium efflux assay at 1 mM", "type": "functional, cell-based", "in_short": "as §1"}},
  "note": "pEC50: −log10 of the molar value. Activity calls are given as the source filed them. The calls are words filed in the database; no cut-off is given here.",
  "data": [
    {"smiles": "COC(=O)N1CCC[C@@H]2C=Cc3cc(Cl)nc(Cl)c3[C@@H]21", "values": [
      {"measurement": "pEC50", "setting": "[1]", "value": 4.86},
      {"measurement": "Activity", "setting": "[2]", "value": 75, "unit": "%"}
    ]},
    {"smiles": "COC(=O)N1CC[C@@H]2CCc3ccnc(Cl)c3[C@@H]21", "values": [
      {"measurement": "Activity", "setting": "[3]", "value": -0.32, "unit": "mL"},
      {"measurement": "pEC50", "setting": "[1]", "value": "< 3.00"},
      {"measurement": "Activity", "setting": "[2]", "value": 10, "unit": "%"},
      {"measurement": "Activity", "setting": "[4]", "value": 0.18, "unit": "mL"}
    ]},
    {"smiles": "Clc1ccc(C2CC3CCC2N3)cn1", "note": "(configuration not stated)", "values": [
      {"measurement": "Activity", "setting": "[2]", "value": "inactive"}
    ]},
    {"smiles": "c1cc2c(cn1)[C@@H]1NCCC[C@@H]1CC2", "values": [
      {"measurement": "Activity", "setting": "[5]", "value": "Active"},
      {"measurement": "pEC50", "setting": "[1]", "value": "< 3.00"},
      {"measurement": "Activity", "setting": "[2]", "value": 10, "unit": "%"}
    ]},
    {"smiles": "COC(=O)N1CC[C@@H]2C=Cc3cc(Cl)nc(Cl)c3[C@@H]21", "values": [
      {"measurement": "Activity", "setting": "[3]", "value": 0.28, "unit": "mL"},
      {"measurement": "pEC50", "setting": "[1]", "value": 4.68},
      {"measurement": "Activity", "setting": "[2]", "value": 100, "unit": "%"},
      {"measurement": "Activity", "setting": "[4]", "value": 0.28, "unit": "mL"}
    ]},
    {"smiles": "COC(=O)N1CC[C@@H]2C[C@@H](Sc3ccccc3)c3cc(Cl)nc(Cl)c3[C@@H]21", "values": [
      {"measurement": "Activity", "setting": "[3]", "value": -0.04, "unit": "mL"},
      {"measurement": "Activity", "setting": "[5]", "value": "inactive"},
      {"measurement": "pEC50", "setting": "[1]", "value": "< 3.00"},
      {"measurement": "Activity", "setting": "[2]", "value": 10, "unit": "%"},
      {"measurement": "Activity", "setting": "[4]", "value": 0.17, "unit": "mL"}
    ]},
    {"smiles": "COC(=O)N1CC[C@@H]2C[C@@H](S(=O)(=O)c3ccccc3)c3cc(Cl)nc(Cl)c3[C@@H]21", "values": [
      {"measurement": "Activity", "setting": "[3]", "value": -0.12, "unit": "mL"},
      {"measurement": "pEC50", "setting": "[1]", "value": "< 3.00"},
      {"measurement": "Activity", "setting": "[2]", "value": 10, "unit": "%"},
      {"measurement": "Activity", "setting": "[4]", "value": 0.13, "unit": "mL"}
    ]},
    {"smiles": "CN1CCC[C@H]1c1cccnc1", "values": [
      {"measurement": "Activity", "setting": "[3]", "value": 0.16, "unit": "mL"},
      {"measurement": "Activity", "setting": "[2]", "value": 100, "unit": "%"},
      {"measurement": "Activity", "setting": "[4]", "value": 0.26, "unit": "mL"}
    ]},
    {"smiles": "Clc1cc2c(c(Cl)n1)[C@@H]1NCC[C@@H]1C[C@H]2Sc1ccccc1", "values": [
      {"measurement": "pEC50", "setting": "[1]", "value": 4.58},
      {"measurement": "Activity", "setting": "[2]", "value": 35, "unit": "%"}
    ]},
    {"smiles": "COC(=O)N1CCC[C@@H]2C[C@@H](Sc3ccccc3)c3cc(Cl)nc(Cl)c3[C@@H]21", "values": [
      {"measurement": "pEC50", "setting": "[1]", "value": 4.74},
      {"measurement": "Activity", "setting": "[2]", "value": 100, "unit": "%"}
    ]},
    {"smiles": "COC(=O)N1CC[C@@H]2CCc3ccncc3[C@@H]21", "values": [
      {"measurement": "Activity", "setting": "[3]", "value": 0.12, "unit": "mL"},
      {"measurement": "Activity", "setting": "[4]", "value": 0.23, "unit": "mL"}
    ]}
  ]
}
